Results as given in ChEMBL document CHEMBL4266061, “Discovery of 4-Azaindole Inhibitors of TGFβRI as Immuno-oncology Agents” (ACS Med Chem Lett, 2018).

How the values were obtained:
[1] = Fraction unbound in rat plasma; type: ADME, cell-free
Mus musculus = experiment: Toxicity in C57/BL6 mouse xenografted with mouse MC38 cells assessed as body weight loss at 25 to 50 mg/kg, po qd for 28 days measured twice weekly; type: organism-based; details: in vivo, 672 h
Summary of the method: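 Nine C57/BL6 mice per group were injected subcutaneously with 1 × 10^6 MC38 cells. Tumors were measured on day 6, then mice were randomized. Compound was given orally every day for 28 days, alone or with anti-PD-1 antibody (IP every 4 days, three doses). Tumor volumes were measured twice weekly, and body weight loss (>5%) was monitored.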

[2] = AUC (0 to 24 hrs) in Balb/C mouse at 10 mg/kg, po qd; type: ADME, organism-based; parameters: time < 24 hr, dose 10 mg/kg, route oral; details: in vivo
Summary of the method: (§1)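 Compound given orally to mice. Plasma levels were followed over time, and Cmax, Tmax and AUC0–24 were taken from the plasma concentration–time profile.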

[3] = Metabolic stability in rat liver microsomes assessed as parent compound remaining; type: ADME, microsome
[4] = Fraction unbound in mouse plasma; type: ADME, cell-free
[5] = Metabolic stability in human liver microsomes assessed as parent compound remaining; type: ADME, microsome
[6] = Fraction unbound in human plasma; type: ADME, cell-free
[7] = Tmax in Balb/C mouse at 10 mg/kg, po qd; type: ADME, organism-based; details: in vivo; summary of the method: as §1
[8] = Cmax in Balb/C mouse at 10 mg/kg, po qd; type: ADME, organism-based; parameters: dose 10 mg/kg, route oral; details: in vivo; summary of the method: as §1
[9] = Metabolic stability in mouse liver microsomes assessed as parent compound remaining; type: ADME, microsome
[10] = AUC (0 to 24 hrs) in Balb/C mouse at 50 mg/kg, po bid; type: ADME, organism-based; parameters: time < 24 hr, dose 50 mg/kg, route oral; details: in vivo; summary of the method: as §1
[11] = Cmax in Balb/C mouse at 50 mg/kg, po bid; type: ADME, organism-based; parameters: dose 50 mg/kg, route oral; details: in vivo; summary of the method: as §1
[12] = Tmax in Balb/C mouse at 50 mg/kg, po bid; type: ADME, organism-based; details: in vivo; summary of the method: as §1

SMILES | fraction unbound [1] | Activity (Mus musculus) | AUC at 24 h [2] | Stability [3] | fraction unbound [4] | Stability [5] | fraction unbound [6] | Tmax [7] | Cmax [8] | Stability [9] | AUC at 24 h [10] | Cmax [11] | Tmax [12]
[2H]C([2H])([2H])Oc1ccc(-c2c(-c3ccnc(NC(C)=O)c3)[nH]c3cccnc23)nc1 | 0.25 | < 5% | 19.5 µM·h | 89% | 0.12 | 96% | 0.24 | 1 h | 5.3 µM | 74% |  |  | 
CC(=O)Nc1cc(-c2[nH]c3cccnc3c2-c2cccc(C(F)F)n2)ccn1 | 0.18 |  |  | 85% | 0.05 | 60% | 0.09 |  |  | 66% | 14.1 µM·h | 7.4 µM | 1 h
